Assay results reported in ChEMBL document CHEMBL1133296, “Synthesis and 5-hydroxytryptamine (5-HT) activity of 2,3,4,4a-tetrahydro-1H-pyrazino[1,2-a]quinoxalin-5-(6H)ones and 2,3,4,4a,5,6-hexahydro-1H-pyrazino[1,2-a]quinoxalines” (Bioorg Med Chem Lett, 2000).

Assays:
[1] = molecular target: T1, 5-hydroxytryptamine receptor 2C (Homo sapiens, UniProt P28335); experiment: Binding affinity using [125I]DOI as radioligand with membranes isolated from a CHO-k cell line expressing the human 5-hydroxytryptamine 2C receptor
T1 sequence (P28335 whole entry): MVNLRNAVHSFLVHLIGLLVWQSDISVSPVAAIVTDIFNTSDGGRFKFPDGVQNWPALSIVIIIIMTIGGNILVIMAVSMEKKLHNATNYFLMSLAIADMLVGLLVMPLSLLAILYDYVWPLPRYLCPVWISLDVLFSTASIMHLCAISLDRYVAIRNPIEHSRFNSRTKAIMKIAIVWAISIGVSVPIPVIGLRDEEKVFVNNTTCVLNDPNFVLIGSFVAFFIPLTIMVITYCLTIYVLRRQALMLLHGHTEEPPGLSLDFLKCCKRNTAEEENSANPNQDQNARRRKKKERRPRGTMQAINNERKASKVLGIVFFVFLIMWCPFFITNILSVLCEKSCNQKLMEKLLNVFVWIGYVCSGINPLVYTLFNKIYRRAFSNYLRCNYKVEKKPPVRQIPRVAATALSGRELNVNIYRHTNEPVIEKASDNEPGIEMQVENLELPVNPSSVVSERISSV
Procedure, shortened: (§1)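 Competition binding used human 5-HT2C CHO membranes. [125I]DOI labelled agonist sites and [3H]mesulergine labelled antagonist sites. IC50 came from nine-point concentration curves, each point in triplicate. Ki was calculated by Cheng-Prusoff: Ki = IC50/(1 + [radioligand]/Kd).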

[2] = molecular target: T1, 5-hydroxytryptamine receptor 2C; experiment: Binding affinity using [3H]mesulergine as radioligand with receptor membranes isolated from a CHO-k cell line expressing the human 5-hydroxytryptamine 2C receptor; procedure, shortened: as §1
[3] = Emax values indicate relative efficacy compared to a maximally effective 5-HT2c (5-HT) concentration.; format: functional
Procedure, shortened: (§2)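 CHO cells stably expressing human 5-HT2C were labelled overnight with myo-[3H]inositol, washed, and preincubated 30 min in medium containing LiCl. Agonist was then added at 10^-10 to 10^-5 M for 30 min. [3H]IP was counted by liquid scintillation and expressed as % of the maximal 5-HT response. EC50 came from six-point curves in duplicate, fitted by a three-parameter logistic; Emax is relative to maximal 5-HT.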

[4] = molecular target: T2, 5-hydroxytryptamine receptor 2C (Homo sapiens) (UniProt P28335); experiment: Inhibitory activity using [3H]mesulergine as radioligand with receptor membranes isolated from a CHO-k cell line expressing the human 5-hydroxytryptamine 2C receptor at a concentration of 1 uM; format: cell-free
T2 sequence (whole entry): T1 sequence (P28335 whole entry)

[5] = molecular target: T1, 5-hydroxytryptamine receptor 2C; experiment: Agonistic activity for 5-HT2c (5-HT2C) by measuring [3H]inositol monophosphate fromation in CHO cells in which the human 5-HT2C receptor subtype was stably expressed; format: functional, cell-based; procedure, shortened: as §2
[6] = system: Rattus norvegicus; experiment: Concentration required to decrease food intake in Sprague-Dawley rats when compound administered intraperitoneally; format: functional; settings: ip
Procedure, shortened: (§3)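 Male Sprague-Dawley rats were fasted 24 h, then given vehicle or test dose, ip or po. Powdered chow was returned and 2 h food intake was recorded. Each animal was fasted twice weekly (Monday, Thursday) and tested the following day. Groups were compared by one-way ANOVA with post hoc t-tests, and ED50 was calculated.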

[7] = system: Rattus norvegicus; experiment: Concentration required to decrease food intake in Sprague-Dawley rats when compound administered orally; format: functional; settings: po; procedure, shortened: as §3

| Structure (SMILES) | Ki [2] [nM] | Emax [3] [%] | inhibition [4] [%] | also measured |
| --- | --- | --- | --- | --- |
| O=C1Nc2cc(Cl)c(Cl)cc2N2CCNCC12 (centres undefined) | 58 | 110 | – | Ki [1]: 4 nM |
| O=C1Nc2ccccc2N2CCNC[C@@H]12 | – | – | 10 | – |
| O=C1Nc2ccc(Cl)c(Cl)c2N2CCNCC12 (centres undefined) | 1700 | – | – | Ki [1]: 1000 nM |
| O=C1Nc2cc(C(F)(F)F)c(Cl)cc2N2CCNCC12 (centres undefined) | 84 | 108 | – | Ki [1]: 9 nM; EC50 [5]: 136 nM |
| COc1ccc2c(c1)N1CCNCC1C(=O)N2 (centres undefined) | – | – | 36 | – |
| c1ccc2c(c1)NCC1CNCCN21 (centres undefined) | – | – | 22 | – |
| Cc1ccc2c(c1)N1CCNCC1C(=O)N2 (centres undefined) | – | – | 0 | – |
| O=C1Nc2ccc(F)cc2N2CCNCC12 (centres undefined) | – | – | 26 | – |
| CN1C(=O)C2CNCCN2c2ccccc21 (centres undefined) | – | – | 9 | – |
| O=C1Nc2cc(NC(=O)C(F)(F)F)ccc2N2CCNCC12 (centres undefined) | – | – | 21 | – |
| NC(=O)c1ccc2c(c1)NC(=O)C1CNCCN21 (centres undefined) | – | – | 5 | – |
| O=C1Nc2ccc(Cl)cc2N2CCNCC12 (centres undefined) | – | – | 67 | – |
| O=C1Nc2cc(F)ccc2N2CCNCC12 (centres undefined) | – | – | 7 | – |
| O=C1Nc2c(F)cccc2N2CCNCC12 (centres undefined) | – | – | 48 | – |
| O=C1Nc2ccc(Cl)cc2N2CCNC[C@H]12 | 238 | 95 | – | Ki [1]: 34 nM; EC50 [5]: 86 nM |
| O=C1Nc2cccc(Cl)c2N2CCNCC12 (centres undefined) | – | – | 8 | – |
| Clc1cc2c(cc1Cl)N1CCNC[C@@H]1CN2 | 88 | 107 | – | Ki [1]: 7 nM; EC50 [5]: 49 nM |
| O=C1Nc2cc(C(F)(F)F)c(Cl)cc2N2CCNC[C@@H]12 | 3600 | 85 | – | – |

| Structure (SMILES) | Ki [2] [nM] | Emax [3] [%] | inhibition [4] [%] | also measured |
| --- | --- | --- | --- | --- |
| O=C1Nc2cc(Cl)c(Cl)cc2N2CCNC[C@H]12 | 32 | 112 | – | Ki [1]: 3 nM; ED50 [6]: 2 mg/kg; ED50 [7]: 10 mg/kg |
| O=C1Nc2cc(Cl)ccc2N2CCNCC12 (centres undefined) | – | – | 33 | – |
| COC(=O)c1ccc2c(c1)NC(=O)C1CNCCN21 (centres undefined) | – | – | 1 | – |
| O=C1Nc2ccccc2N2CCNCC12 (centres undefined) | – | – | 25 | – |
| O=C1Nc2cc(C(F)(F)F)ccc2N2CCNCC12 (centres undefined) | – | – | 46 | – |
| O=C1Nc2cc(F)c(F)cc2N2CCNCC12 (centres undefined) | 1800 | – | – | – |
| O=C1Nc2cc(C(F)(F)F)c(Cl)cc2N2CCNC[C@H]12 | 160 | 97 | – | – |
| O=C1Nc2ccc(O)cc2N2CCNCC12 (centres undefined) | – | – | 24 | – |
| O=C1Nc2ccccc2N2CCNC[C@H]12 | – | – | 47 | – |
| FC(F)(F)c1cc2c(cc1Cl)N1CCNC[C@@H]1CN2 | 92 | 76 | – | Ki [1]: 17 nM; EC50 [5]: 19 nM |
| CCCCN(CCCC)c1ccc2c(c1)NC(=O)C1CNCCN21 (centres undefined) | – | – | 7 | – |
| O=C(c1ccccc1)c1ccc2c(c1)NC(=O)C1CNCCN21 (centres undefined) | 9200 | – | – | Ki [1]: 2150 nM |
| O=C1Nc2c(Cl)cc(Cl)cc2N2CCNCC12 (centres undefined) | 368 | – | – | – |
| Clc1cc2c(cc1Cl)N1CCNCC1CN2 (centres undefined) | 18 | 96 | – | EC50 [5]: 7.6 nM |
| O=C1Nc2c(Cl)cccc2N2CCNCC12 (centres undefined) | – | – | 15 | – |
| Nc1ccc2c(c1)NC(=O)C1CNCCN21 (centres undefined) | – | – | 0 | – |
| Clc1cc2c(cc1Cl)N1CCNC[C@H]1CN2 | 61 | 82 | – | Ki [1]: 8 nM; EC50 [5]: 45 nM |
| O=C1Nc2cc(Cl)c(Cl)cc2N2CCNC[C@@H]12 | 285 | 88 | – | – |
